Experimental data pooled from the literature.
Target: Serine/threonine-protein kinase 10 (STK10, Homo sapiens, UniProt O94804)

Structure (SMILES)	effect on	action	technique	cells	tested at	endpoint	result
Cc1cnc(NC2CCOCC2)nc1-n1cnc(C(=O)NC(CN)c2cc(F)cc(Cl)c2)c1 (centres unmarked)	enzyme activity	inhibitor	radiometric	–	1 µM	remaining activity	87%
Cn1nc(C(F)(F)F)cc1-c1cnc(N2CCc3cc(S(=O)(=O)Nc4c(F)cc(Cl)cc4F)cc(N4CCCC4=O)c32)nc1	cell-free assay	–	competition with immobilised ligand	–	1 µM	remaining binding	94%
CN1CC(Oc2cnc(C#N)cc2-c2ccn3nc(NC(=O)C4CC4)cc3c2)C1	enzyme activity	inhibitor	–	–	1 µM	inhibition	30%
O=C(O)[C@H]1[C@H](Cn2nnc3ccccc3c2=O)CC[C@@H]1C(=O)c1ccc(OCCC2CCOCC2)cc1	cell-free assay	–	competition with immobilised ligand	–	1 µM	remaining binding	100%
Nc1nc(Nc2ccc(S(N)(=O)=O)cc2)nn1C(=O)c1c(F)cccc1F	cell-free assay	–	–	–	0.5 µM	remaining signal	17%
CCN1CCN(Cc2ccc(NC(=O)c3ccc(C)c(Oc4ccnc5[nH]ccc45)c3)cc2C(F)(F)F)CC1	target engagement in cells	inhibitor	chemoproteomics	Huh-7	1 µM	inhibition	-148%
Cc1cc(NC(=O)c2cccc3cc(-c4cccc5[nH]nc(N)c45)ccc23)ccc1F	enzyme activity	inhibitor	–	–	0.1 µM	activity vs control	97%
Cc1cnn2ncc(-c3ccnc(N(C)C)n3)c2c1	binding	–	–	–	1 µM	remaining binding	100%
CC/C(=N\NC(=O)NCc1cccc(O)c1)c1ccc(O)c(C)c1O	enzyme activity	inhibitor	–	–	0.1 µM	inhibition	1%
CNC(=O)c1cc2c(Oc3ccc(NC(=O)C4(C(=O)Nc5ccc(F)cc5)CC4)cc3)ccnc2cc1OC	enzyme activity	inhibitor	radiometric	–	1 µM	inhibition	75%
CCN(CC)CCNC(=O)c1c(C)[nH]c(/C=C2\C(=O)Nc3ccc(F)cc32)c1C	enzyme activity	inhibitor	–	–	0.3 µM	inhibition	37%
CC(C)c1ccc(NC(=O)c2cccs2)c(-c2nc3ccccc3[nH]c2=O)c1	enzyme activity	inhibitor	–	–	1 µM	activity vs control	103%
c1ccc(N2CCN(Cc3nc4ccccc4[nH]3)CC2)nc1	binding	–	competition with immobilised ligand	–	1 µM	remaining binding	100%
O=C(Nc1cnn(-c2csc(C(=O)NC3COC3)c2)c1)Nc1ccccc1Cl	enzyme activity	inhibitor	–	–	5 µM	remaining activity	87.9%
COc1cc(Cl)c(C(=O)N[C@@H](CN[C@H]2CC[C@@H](N)CC2)Cc2ccc(C#N)cc2)cc1-c1ccc(CN[C@H](C)c2ccc(C)cc2)o1	enzyme activity	inhibitor	–	–	1 µM	remaining activity	110%
C[C@@H](c1cccc(C#N)c1)n1cc(Cl)cc(C(N)=O)c1=N	cell-free assay	–	competition with immobilised ligand	–	1 µM	remaining binding	86%
CCN1CCN(Cc2ccc(NC(=O)c3ccc(C)c(/C=C/c4cnc5[nH]ccc5c4OC)c3)cc2C(F)(F)F)CC1	target engagement in cells	inhibitor	chemoproteomics	A-375	0.5 µM	inhibition	-69.1%
CN([C@@H]1CCc2c(CC(=O)O)c3ccccc3n2C1)S(=O)(=O)c1ccc(F)cc1	cell-free assay	–	competition with immobilised ligand	–	1 µM	remaining binding	100%
CNC(=O)c1cc(Oc2ccc(NC(=O)Nc3ccc(Cl)c(C(F)(F)F)c3)cc2)ccn1	enzyme activity	inhibitor	–	–	10 µM	inhibition	88%
NS(=O)(=O)c1cc(NC(=O)Cc2ccccc2)ccc1Oc1cccc(Cl)c1	cell-free assay	–	competition with immobilised ligand	–	1 µM	remaining binding	65%
COc1cc2c(N3CCN(C(=O)Nc4ccc(OC(C)C)cc4)CC3)ncnc2cc1OCCCN1CCCCC1	cell-free assay	–	–	–	0.5 µM	remaining signal	95%
Cc1c[nH]c2nccc(Oc3c(F)cc(Nc4cc(Cl)nc(N)n4)cc3F)c12	cell-free assay	–	competition with immobilised ligand	–	0.1 µM	remaining binding	100%
O=C1NC(=O)c2cc(Nc3ccc(F)cc3)c(Nc3ccc(F)cc3)cc21	cell-free assay	–	–	–	0.5 µM	remaining signal	79.2%
